Results from the M2OR odorant receptor database.

Assays:
Conditions in all cases: stereoisomer not certain
[1] = target: T1, OR10G2 (Homo sapiens) (UniProt Q8NGC3)
T1 sequence (whole entry): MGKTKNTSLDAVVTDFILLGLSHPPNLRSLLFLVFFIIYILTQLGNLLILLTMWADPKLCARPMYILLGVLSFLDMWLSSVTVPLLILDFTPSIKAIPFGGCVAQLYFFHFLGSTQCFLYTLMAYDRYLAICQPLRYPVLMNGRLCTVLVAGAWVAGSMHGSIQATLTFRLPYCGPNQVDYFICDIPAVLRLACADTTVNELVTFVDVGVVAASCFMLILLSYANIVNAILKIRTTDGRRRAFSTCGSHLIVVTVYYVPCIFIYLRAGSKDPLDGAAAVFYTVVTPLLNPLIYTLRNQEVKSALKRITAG
How it was run: (§1)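 Transient luciferase assays in mammalian cell lines were common, though methods varied by source. The values come from published papers and their supplementary material, with extra details from the original authors when needed. Responsive refers to a measured signal the original authors judged statistically different from baseline, and non-responsive (inactive) to the remainder.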

[2] = target: T2, OR10G3 (Homo sapiens) (UniProt Q8NGC4)
T2 sequence (whole entry): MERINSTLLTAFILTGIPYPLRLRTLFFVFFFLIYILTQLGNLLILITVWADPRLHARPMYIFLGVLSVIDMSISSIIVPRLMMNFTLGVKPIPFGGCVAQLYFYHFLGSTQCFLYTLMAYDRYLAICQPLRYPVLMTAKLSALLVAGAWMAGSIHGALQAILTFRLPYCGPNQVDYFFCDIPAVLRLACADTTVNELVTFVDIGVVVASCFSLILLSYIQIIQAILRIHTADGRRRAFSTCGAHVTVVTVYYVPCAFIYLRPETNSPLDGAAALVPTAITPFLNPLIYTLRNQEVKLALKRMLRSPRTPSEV
How it was run: as §1

[3] = target: T3, OR10G4 (Homo sapiens) (UniProt Q8NGN3)
T3 sequence (whole entry): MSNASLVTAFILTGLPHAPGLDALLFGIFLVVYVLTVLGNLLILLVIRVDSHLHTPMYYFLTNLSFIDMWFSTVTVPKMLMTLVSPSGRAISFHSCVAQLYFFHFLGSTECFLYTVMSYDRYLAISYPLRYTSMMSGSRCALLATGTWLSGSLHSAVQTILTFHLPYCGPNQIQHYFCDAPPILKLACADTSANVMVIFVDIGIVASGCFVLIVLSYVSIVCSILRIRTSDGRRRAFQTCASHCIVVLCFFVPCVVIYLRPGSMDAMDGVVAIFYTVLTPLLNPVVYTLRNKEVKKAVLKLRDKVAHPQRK
How it was run: as §1

[4] = target: T4, OR10G6 (Homo sapiens) (UniProt Q8NH81)
T4 sequence (whole entry): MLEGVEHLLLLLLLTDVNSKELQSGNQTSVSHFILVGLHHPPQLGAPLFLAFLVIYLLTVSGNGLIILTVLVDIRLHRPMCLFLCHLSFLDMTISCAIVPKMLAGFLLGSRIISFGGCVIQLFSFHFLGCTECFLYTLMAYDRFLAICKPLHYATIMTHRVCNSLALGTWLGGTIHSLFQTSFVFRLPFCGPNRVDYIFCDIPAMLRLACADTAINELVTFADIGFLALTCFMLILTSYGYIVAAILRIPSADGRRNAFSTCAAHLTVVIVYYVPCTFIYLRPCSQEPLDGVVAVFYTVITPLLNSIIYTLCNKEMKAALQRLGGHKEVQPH
How it was run: as §1

[5] = target: T5, OR10G7 (Homo sapiens) (UniProt Q8NGN6)
T5 sequence (whole entry): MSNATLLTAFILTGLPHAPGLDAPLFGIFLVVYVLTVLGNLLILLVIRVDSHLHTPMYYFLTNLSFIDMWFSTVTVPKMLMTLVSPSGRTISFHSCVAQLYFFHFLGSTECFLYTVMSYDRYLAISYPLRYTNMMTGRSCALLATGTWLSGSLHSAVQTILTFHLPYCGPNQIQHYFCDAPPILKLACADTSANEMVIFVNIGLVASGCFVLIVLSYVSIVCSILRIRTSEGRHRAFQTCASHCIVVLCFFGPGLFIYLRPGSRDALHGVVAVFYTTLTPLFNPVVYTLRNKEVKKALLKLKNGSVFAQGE
How it was run: as §1

[6] = target: T6, OR10G8 (Homo sapiens) (UniProt Q8NGN5)
T6 sequence (whole entry): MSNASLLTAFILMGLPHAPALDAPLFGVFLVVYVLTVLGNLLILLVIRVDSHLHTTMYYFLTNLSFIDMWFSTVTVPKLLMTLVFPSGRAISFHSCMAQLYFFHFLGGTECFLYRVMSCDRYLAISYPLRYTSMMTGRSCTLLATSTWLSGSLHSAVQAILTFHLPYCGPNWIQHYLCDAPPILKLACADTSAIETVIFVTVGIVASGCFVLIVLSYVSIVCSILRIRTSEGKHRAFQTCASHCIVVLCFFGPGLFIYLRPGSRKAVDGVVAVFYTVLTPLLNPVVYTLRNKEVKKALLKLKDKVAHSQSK
How it was run: as §1

[7] = target: T7, OR10G9 (Homo sapiens) (UniProt Q8NGN4)
T7 sequence (whole entry): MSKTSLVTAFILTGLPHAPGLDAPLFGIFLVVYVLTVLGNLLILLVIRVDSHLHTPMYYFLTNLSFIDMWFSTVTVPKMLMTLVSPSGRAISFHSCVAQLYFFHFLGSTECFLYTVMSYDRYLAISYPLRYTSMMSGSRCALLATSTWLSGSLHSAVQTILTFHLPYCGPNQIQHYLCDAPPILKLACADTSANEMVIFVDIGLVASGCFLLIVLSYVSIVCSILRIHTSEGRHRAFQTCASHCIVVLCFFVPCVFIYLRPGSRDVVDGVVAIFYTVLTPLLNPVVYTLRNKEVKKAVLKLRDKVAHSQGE
How it was run: as §1

[8] = target: T8, OR10H1 (Homo sapiens) (UniProt Q9Y4A9)
T8 sequence (whole entry): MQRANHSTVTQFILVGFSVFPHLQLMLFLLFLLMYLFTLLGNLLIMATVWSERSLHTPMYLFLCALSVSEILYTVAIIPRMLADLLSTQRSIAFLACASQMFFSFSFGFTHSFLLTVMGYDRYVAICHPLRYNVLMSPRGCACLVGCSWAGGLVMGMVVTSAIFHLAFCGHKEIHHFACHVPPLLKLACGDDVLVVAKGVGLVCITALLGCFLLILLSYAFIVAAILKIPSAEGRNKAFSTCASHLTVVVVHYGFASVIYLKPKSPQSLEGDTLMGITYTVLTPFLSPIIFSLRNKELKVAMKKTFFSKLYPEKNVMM
How it was run: as §1

[9] = target: T9, OR10H2 (Homo sapiens) (UniProt O60403)
T9 sequence (whole entry): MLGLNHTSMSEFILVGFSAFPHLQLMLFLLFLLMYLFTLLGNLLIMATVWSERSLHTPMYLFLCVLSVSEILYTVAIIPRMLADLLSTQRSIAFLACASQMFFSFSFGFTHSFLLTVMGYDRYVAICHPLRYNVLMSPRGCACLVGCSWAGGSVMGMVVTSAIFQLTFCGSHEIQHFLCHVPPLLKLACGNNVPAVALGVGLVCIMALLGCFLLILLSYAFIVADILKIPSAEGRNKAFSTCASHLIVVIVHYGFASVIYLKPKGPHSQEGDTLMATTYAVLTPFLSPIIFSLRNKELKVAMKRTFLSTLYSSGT
How it was run: as §1

[10] = target: T10, OR10H3 (Homo sapiens) (UniProt O60404)
T10 sequence (whole entry): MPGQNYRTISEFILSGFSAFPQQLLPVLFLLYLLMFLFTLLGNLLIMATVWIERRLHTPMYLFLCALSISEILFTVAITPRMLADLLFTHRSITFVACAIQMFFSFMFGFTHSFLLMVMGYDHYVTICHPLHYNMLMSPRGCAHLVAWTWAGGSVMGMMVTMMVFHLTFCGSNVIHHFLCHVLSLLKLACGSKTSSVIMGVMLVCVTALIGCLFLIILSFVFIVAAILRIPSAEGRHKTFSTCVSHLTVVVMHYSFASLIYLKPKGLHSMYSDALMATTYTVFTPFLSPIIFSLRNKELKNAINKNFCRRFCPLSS
How it was run: as §1

Measured: odorant receptor agonist call;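 note: active if original authors judged signal statistically different from baseline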

CCCCCC(=O)C(C)C(C)=O (stereo not given)
inactive: [1] | [2] | [3] | [4] | [5] | [6] | [7] | [8] | [9] | [10]
